{"source": "ChEMBL document CHEMBL4038303", "about": "“Simultaneous Drug Targeting of the Promoter MYC G-Quadruplex and BCL2 i-Motif in Diffuse Large B-Cell Lymphoma Delays Tumor Growth” (J Med Chem, 2017)", "key": {"Mus musculus [1]": {"system": "Mus musculus", "assay": "Toxicity in scid mouse xenografted with human U2932 cells assessed as survival at 5 mg/kg, ip administered for 5 consecutive days cotreated with NSC-59276 and CPA", "assay_type": "organism-based", "conditions": "in vivo", "procedure,_shortened": "(§1)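 SCID mice (6−8 weeks, female or male, serum immunoglobulin ≤20 μg/mL by ELISA) implanted subcutaneously in left flank with 10 × 10^6 U2932 cells in 100 μL saline; pair-matched by tumor volume; dosed ip daily for 5 days; controls received all compound diluents; tumor volume a2 × b/2; outliers by Grubbs' test; two-tailed t test with Šidák–Bonferroni correction.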"}, "HT": {"system": "HT", "assay": "Down regulation of BLC2 mRNA level in human HT cells up to 3 uM after 24 hrs by qPCR method", "assay_type": "functional, cell-based", "procedure,_shortened": "(§2)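 DLBCL lines grown in RPMI with 10% FBS (SUDHL4 15% FBS) and penicillin/streptomycin. Cells exposed for 24 h to rising concentrations up to 3 μM; DMSO as vehicle control. Total RNA isolated, target mRNA measured by TaqMan real-time qPCR, normalized to TBP and expressed relative to untreated cells; triplicate experiments, two-tailed t test.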"}, "Homo sapiens [2]": {"species_on_record": "Homo sapiens", "assay": "Binding affinity to c-myc G-quadruplex DNA in BCL2 and MYC translocation-positive human VAL cells assessed as downregulation of MYC protein levels up to 3 uM after 24 hrs by Western blot analysis", "procedure,_shortened": "(§3)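 Cell lines treated 24 h with compound up to 3 μM, with untreated and DMSO-treated controls. Lysates (20 μg total protein) probed by Western blot for BCL2 or MYC with antibodies at 1:1000; actin as loading control. Blots representative of triplicate experiments.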"}, "Homo sapiens [3]": {"species_on_record": "Homo sapiens", "assay": "Binding affinity to c-myc G-quadruplex DNA in human HT cells assessed as downregulation of MYC protein levels up to 3 uM after 24 hrs by Western blot analysis", "assay_type": "cell-based", "procedure,_shortened": "as §3"}, "Homo sapiens [4]": {"species_on_record": "Homo sapiens", "assay": "Binding affinity to BLC2 G-quadruplex DNA in BCL2 translocation-positive human SUDHL4 cells assessed as downregulation of BLC2 mRNA levels at 3 uM after 24 hrs by qPCR method", "procedure,_shortened": "as §2"}, "Homo sapiens [5]": {"species_on_record": "Homo sapiens", "assay": "Binding affinity to BLC2 i-motif promoter DNA in BCL2 and MYC translocation-positive human VAL cells assessed as downregulation of BLC2 mRNA levels up to 3 uM after 24 hrs by qPCR method", "procedure,_shortened": "as §2"}, "Homo sapiens [6]": {"species_on_record": "Homo sapiens", "assay": "Binding affinity to c-myc G-quadruplex DNA in MYC translocation-positive and BCL2 amplification-positive human U2932 cells assessed as downregulation of MYC mRNA levels after 24 hrs by qPCR method", "procedure,_shortened": "as §2"}, "Homo sapiens [7]": {"species_on_record": "Homo sapiens", "assay": "Binding affinity to c-myc G-quadruplex DNA in human HT cells assessed as downregulation of MYC mRNA levels at 3 uM after 24 hrs by qPCR method", "assay_type": "cell-based", "procedure,_shortened": "as §2"}, "Homo sapiens [8]": {"species_on_record": "Homo sapiens", "assay": "Binding affinity to c-myc G-quadruplex DNA in human HT cells assessed as downregulation of MYC mRNA levels at 0.25 to 3 uM after 6 hrs by qPCR method", "assay_type": "cell-based"}, "Homo sapiens [9]": {"species_on_record": "Homo sapiens", "assay": "Binding affinity to c-myc G-quadruplex DNA in human VAL cells assessed as downregulation of MYC mRNA levels at 0.25 to 3 uM after 6 hrs by qPCR method", "assay_type": "cell-based"}, "U2932 [10]": {"system": "U2932", "assay": "Potentiation of CPA-induced antitumor activity against human U2932 cells xenografted in SCID mouse assessed as reduction in tumor burden at 5 mg/kg, ip administered for 5 consecutive days measured up to 10 days post first treatement", "assay_type": "functional, organism-based", "procedure,_shortened": "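SCID mice bearing subcutaneous left-flank U2932 xenografts (10 × 10^6 cells in saline), pair-matched by tumor volume. Test agent given ip daily for 5 days with 50 mg/kg CPA; diluent-treated and CPA-alone controls. Tumor volume estimated as a2 × b/2 from smallest and largest diameters. Grubbs' test for outliers; two-tailed Student's t test.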"}, "Mus musculus [11]": {"system": "Mus musculus", "assay": "Toxicity in scid mouse xenografted with human U2932 cells assessed as change in body weight at 2.5 to 5 mg/kg, ip administered for 5 consecutive days in presence of CPA", "assay_type": "organism-based", "conditions": "in vivo", "procedure,_shortened": "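SCID mice aged 6−8 weeks with serum Ig ≤20 μg/mL received U2932 cells (10 × 10^6 in 100 μL saline) subcutaneously in the left flank. Mice were pair-matched by tumor volume. Compound at 2.5 or 5 mg/kg with 50 mg/kg cyclophosphamide was given ip daily for 5 days. Controls received the diluents. Grubbs' test was used to exclude outliers.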"}, "Homo sapiens [12]": {"species_on_record": "Homo sapiens", "assay": "Stabilization of c-myc G-quadruplex DNA in MYC translocation-positive and BCL2 amplification-positive human U2932 cells assessed as potentiation of CPA-induced apoptosis by measuring increase in caspase-3 activity at 3 uM after 24 hrs in presence of NSC-59276 by AFC based fluorescence assay (reference value: 30%)"}, "Homo sapiens [13]": {"species_on_record": "Homo sapiens", "assay": "Stabilization of c-myc G-quadruplex DNA in BCL2 translocation-positive human SUDHL4 cells assessed as potentiation of CPA-induced apoptosis by measuring increase in caspase-3 activity at 3 uM after 24 hrs in presence of NSC-59276 by AFC based fluorescence assay (reference value: 30%)"}, "U2932 [14]": {"system": "U2932", "assay": "Potentiation of CPA-induced antitumor activity against human U2932 cells xenografted in SCID mouse assessed as tumor growth inhibition at 7.5 mg/kg, ip for 5 days cotreated with 10 mg/kg NSC-59276 measured on day 12 post first treatment (reference value: 67%)", "assay_type": "functional", "procedure,_shortened": "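U2932 DLBCL cells (10 × 10^6 in 100 μL sterile saline, viability >91%) injected subcutaneously into left flank of SCID mice (6−8 weeks, immunoglobulin ≤20 μg/mL). Mice pair-matched by tumor volume. Drugs given ip daily for 5 days, CPA 30 mg/kg; controls received all diluents. Tumor volume = a2 × b/2 (a smallest, b largest diameter); n = 5−8; Grubbs' test for outliers.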"}, "Mus musculus [15]": {"system": "Mus musculus", "assay": "Reduction in Myc mRNA level in tumor of SCID mouse xenografted with human U2932 cells at 5 to 7.5 mg/kg, ip administered for 5 consecutive days cotreated with CPA and NSC-59276 by qPCR method", "assay_type": "functional, organism-based", "procedure,_shortened": "(§4)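 Tumors from U2932 xenograft SCID mice given ip treatment daily for 5 days were harvested. Total RNA was taken from the same tumor preparations used for protein lysates, and MYC or BCL2 mRNA was quantified by TaqMan qPCR normalized to TBP. Comparisons were made with diluent-treated mice or CPA-only mice.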"}, "Mus musculus [16]": {"system": "Mus musculus", "assay": "Toxicity in scid mouse xenografted with human U2932 cells assessed as change in body weight at 5 to 7.5 mg/kg, ip administered for 5 consecutive days in presence of CPA", "assay_type": "organism-based", "conditions": "in vivo", "procedure,_shortened": "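In the follow-up U2932 subcutaneous xenograft study in SCID mice (pair-matched by tumor volume, n = 5−8), compound at 5 or 7.5 mg/kg was given ip daily for 5 days with 30 mg/kg cyclophosphamide and 10 mg/kg BCL2 i-motif ligand. Diluent was given in place of any absent agent. Body weight and survival were followed.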"}, "Mus musculus [17]": {"system": "Mus musculus", "assay": "Toxicity in SCID mouse xenografted with human U2932 cells assessed as survival at 7.5 mg/kg, ip administered for 5 consecutive days in presence of CPA", "assay_type": "organism-based", "conditions": "in vivo", "procedure,_shortened": "as §1"}, "Mus musculus [18]": {"system": "Mus musculus", "assay": "Toxicity in scid mouse xenografted with human U2932 cells assessed as survival at 10 mg/kg, ip administered for 5 consecutive days cotreated with NSC-59276 and CPA", "assay_type": "organism-based", "conditions": "in vivo", "procedure,_shortened": "as §1"}, "Mus musculus [19]": {"system": "Mus musculus", "assay": "Reduction in Bcl2 mRNA level in SCID mouse xenografted with human U2932 cells at 10 mg/kg, ip administered for 5 consecutive days cotreated with CPA and NSC-59276 by qPCR method", "assay_type": "functional, organism-based", "procedure,_shortened": "as §4"}}, "note": "Calls of active or inactive are those of the source. No cut-off for these calls is given here.", "data": [{"smiles": "Cc1c2ccncc2c(C)c2c1[nH]c1ccc(OCCN(C)C)cc12.Cl.Cl", "values": [{"measurement": "Activity", "setting": "Mus musculus [1]", "result": "Non-Toxic"}, {"measurement": "Activity", "setting": "HT", "result": "inactive"}, {"measurement": "Activity", "setting": "Homo sapiens [2]", "result": "Active"}, {"measurement": "Activity", "setting": "Homo sapiens [3]", "result": "Active"}, {"measurement": "Activity", "setting": "Homo sapiens [4]", "result": "Active"}, {"measurement": "Activity", "setting": "Homo sapiens [5]", "result": "inactive"}, {"measurement": "Activity", "setting": "Homo sapiens [6]", "result": "Dose-dependent effect"}, {"measurement": "Activity", "setting": "Homo sapiens [7]", "result": "Active"}, {"measurement": "Activity", "setting": "Homo sapiens [8]", "result": "Active"}, {"measurement": "Activity", "setting": "Homo sapiens [9]", "result": "Active"}, {"measurement": "Activity", "setting": "U2932 [10]", "result": "Active"}, {"measurement": "Activity", "setting": "Mus musculus [11]", "result": "Non-Toxic"}, {"measurement": "Activity", "setting": "Homo sapiens [12]", "result": 100, "unit": "%"}, {"measurement": "Activity", "setting": "Homo sapiens [13]", "result": 100, "unit": "%"}, {"measurement": "TGI", "setting": "U2932 [14]", "result": 46, "unit": "%"}, {"measurement": "Activity", "setting": "Mus musculus [15]", "result": "Active"}, {"measurement": "Activity", "setting": "Mus musculus [16]", "result": "Non-Toxic"}, {"measurement": "Activity", "setting": "Mus musculus [17]", "result": "Non-Toxic"}, {"measurement": "Activity", "setting": "Mus musculus [18]", "result": "Toxic"}, {"measurement": "Activity", "setting": "Mus musculus [19]", "result": "Active"}]}]}
